Test results as given in ChEMBL document CHEMBL3102776, “Synthesis and biological evaluation of farnesylthiosalicylamides as potential anti-tumor agents” (Bioorg Med Chem, 2014).
pIC50: −log10 of the molar value. ≈ marks a conversion by molar mass, not a printed value. Calls of active or inactive are those of the source. No cut-off for these calls is given here.

Experiments:
[1] = Cytotoxicity against human SGC7901 cells after 48 hrs by MTT assay; type: functional, cell-based; details: SGC-7901, 48 h
Method in brief: (§1)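 Cells seeded at 10⁴ per well in DMEM with 10% FBS and grown overnight. Compound at a range of concentrations for 48 h, in triplicate. MTT (5 mg mL⁻¹ stock) added for the last 4 h, formazan dissolved in DMSO, absorbance read at 570 nm. Percent inhibition used to derive IC50. Values are mean ± SEM of at least three independent experiments.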

SK-OV-3 = assay: Cytotoxicity against human SKOV3 cells after 48 hrs by MTT assay; type: functional, cell-based; details: SK-OV-3, 48 h; method in brief: as §1
EJ = assay: Cytotoxicity against human EJ cells after 48 hrs by MTT assay; type: functional, cell-based; method in brief: as §1
[2] = Cytotoxicity against human PANC1 cells after 48 hrs by MTT assay; type: functional, cell-based; details: PANC-1, 48 h; method in brief: as §1
SMMC-7721 [3] = assay: Cytotoxicity against human SMMC7721 cells after 48 hrs by MTT assay; type: functional, cell-based; details: SMMC-7721, 48 h; method in brief: as §1
[4] = Aqueous solubility of the compound in 10% PEG400 aqueous solution after 24 hrs by HPLC analysis; type: physicochemical
Method in brief: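 Roughly 20.0 mg of solid in 5 mL of 10% PEG400 in water. Sonicated 10 min, then stirred 24 h at 25 °C in a water bath. Centrifuged 10 min at 10,000 rpm and the supernatant passed through a microporous membrane. Concentration measured by HPLC against a standard curve.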

MCF7 = assay: Cytotoxicity against human MCF7 cells after 48 hrs by MTT assay; type: functional, cell-based; details: MCF7, 48 h; method in brief: as §1
[5] = Cytotoxicity against human H460 cells after 48 hrs by MTT assay; type: functional, cell-based; details: NCI-H460, 48 h; method in brief: as §1
SMMC-7721 [6] = assay: Inhibition of Ras in human SMMC7721 cells assessed as reduction in phosphorylated ERK1 level at 12 uM after 8 hrs by immunoblotting analysis; type: cell-based
Method in brief: (§2)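 SMMC-7721 cells at 1.5 × 10⁵/mL treated with 3.0, 6.0 or 12 µmol/L compound or vehicle for 8 h. Cells lysed, 50 µg protein per lane run on 12% SDS–PAGE gels. Blots probed for total and phospho-ERK1/2 (Thr202/Tyr204), total and phospho-Akt (Ser473), and β-actin. Densitometry relative to β-actin. Means ± SEM of three experiments.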

SMMC-7721 [7] = assay: Inhibition of Ras in human SMMC7721 cells assessed as reduction in phosphorylated Akt level at 12 uM after 8 hrs by immunoblotting analysis; type: cell-based; method in brief: as §2
[8] = Lipophilicity, log P of the compound in 10% PEG400 aqueous solution; type: physicochemical
SMMC-7721 [9] = assay: Induction of apoptosis in human SMMC7721 cells assessed as late apoptotic cells at 12 uM after 48 hrs by annexin V-FITC/propidium iodide staining-based flow cytometry (reference value: 1.55%); type: functional
SMMC-7721 [10] = assay: Induction of apoptosis in human SMMC7721 cells assessed as viable cells at 12 uM after 48 hrs by annexin V-FITC/propidium iodide staining-based flow cytometry (reference value: 93.81%); type: functional; details: SMMC-7721, 48 h, read-out: Activity
SMMC-7721 [11] = assay: Induction of apoptosis in human SMMC7721 cells assessed as early apoptotic cells at 12 uM after 48 hrs by annexin V-FITC/propidium iodide staining-based flow cytometry (reference value: 3.87%); type: functional
SMMC-7721 [12] = assay: Induction of apoptosis in human SMMC7721 cells assessed as necrotic cells at 12 uM after 48 hrs by annexin V-FITC/propidium iodide staining-based flow cytometry (reference value: 0.77%); type: functional
SMMC-7721 [13] = assay: Inhibition of Ras in human SMMC7721 cells assessed as reduction in phosphorylated ERK2 level at 12 uM after 8 hrs by immunoblotting analysis; type: cell-based; method in brief: as §2

| solubility at 24 h [4] [mg/mL] | logP [8] | SMILES | pIC50 [1] | pIC50 (SK-OV-3) | pIC50 (EJ) | pIC50 [2] | pIC50 (SMMC-7721 [3]) | pIC50 (MCF7) | pIC50 [5] | Activity (SMMC-7721 [6]) | Activity (SMMC-7721 [7]) | Activity (SMMC-7721 [9]) [%] | viability at 12 µM (SMMC-7721 [10]) [%] | Activity (SMMC-7721 [11]) [%] | Activity (SMMC-7721 [12]) [%] | Activity (SMMC-7721 [13]) |
| --- | --- | --- | --- | --- | --- | --- | --- | --- | --- | --- | --- | --- | --- | --- | --- | --- |
| < 0.01 |  | CC(C)=CCC/C(C)=C/CC/C(C)=C/CSc1ccccc1C(=O)NCCCCCNC(=O)c1ccccc1SC/C=C(\C)CC/C=C(\C)CCC=C(C)C | < 4.30 | 4.38 | 4.40 | < 4.30 | 4.44 | < 4.30 | 4.33 |  |  |  |  |  |  |  |
|  |  | CC(C)=CCC/C(C)=C/CC/C(C)=C/CSc1ccccc1C(=O)N1CCNCC1 | 4.59 | < 4.30 | 4.56 | 4.65 | 4.49 | 4.47 | 4.58 |  |  |  |  |  |  |  |
|  |  | CC(C)=CCC/C(C)=C/CC/C(C)=C/CSc1ccccc1C(=O)NCCCN | 4.89 | 4.91 | 4.76 | 4.93 | 4.97 | 4.86 | 4.69 |  |  |  |  |  |  |  |
|  |  | CC(C)=CCC/C(C)=C/CC/C(C)=C/CSc1ccccc1C(=O)NCCCCCCN | 5.10 | 5.12 | 5.00 | 5.06 | 5.10 | 5.10 | 5.12 |  |  |  |  |  |  |  |
|  |  | CC(C)=CCC/C(C)=C/CC/C(C)=C/CSc1ccccc1C(=O)NCCCNC(=O)c1ccccc1SC/C=C(\C)CC/C=C(\C)CCC=C(C)C | < 4.30 | < 4.30 | < 4.30 | < 4.30 | < 4.30 | < 4.30 | < 4.30 |  |  |  |  |  |  |  |
|  |  | CNC(=O)c1cc(Oc2ccc(NC(=O)Nc3ccc(Cl)c(C(F)(F)F)c3)cc2)ccn1 [SORAFENIB] | 4.94 | 5.03 | 4.64 | 4.91 | 4.73 | 5.04 | 4.97 |  |  |  |  |  |  |  |
|  |  | CC(C)=CCC/C(C)=C/CC/C(C)=C/CSc1ccccc1C(=O)NCCCCNC(=O)c1ccccc1SC/C=C(\C)CC/C=C(\C)CCC=C(C)C | < 4.30 | < 4.30 | < 4.30 | < 4.30 | < 4.30 | 4.34 | < 4.30 |  |  |  |  |  |  |  |
| 3.65 (≈ 10.2 mM) | 6.32 | CC(C)=CCC/C(C)=C/CC/C(C)=C/CSc1ccccc1C(=O)O [SALIRASIB] | 4.38 | 4.29 | 4.32 | 4.27 | 4.16 | 4.31 | 4.31 | Active | Active | 5.87 | 80.4 | 13.49 | 0.21 | Active |
